Measurements as given in ChEMBL document CHEMBL4219124, “Alleviating CYP and hERG liabilities by structure optimization of dihydrofuran-fused tricyclic benzo[d]imidazole series - Potent, selective and orally efficacious microsomal prostaglandin E synthase-1 (mPGES-1) inhibitors: Part-2” (Bioorg Med Chem Lett, 2018).

Tests used:
[1] = (§1) Oral bioavailability in cynomolgus monkey at 10 mg/kg; type: ADME, organism-based, Macaca fascicularis; details: in vivo
Summary of the method: (§2)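 Plasma PK after 1 mg/kg i.v. and 10 mg/kg p.o.; %F from both routes. Rat: male Sprague-Dawley, oral 0.5% methylcellulose suspension, i.v. 20% NMP/20% ethanol/60% PEG 200, n = 3. Dog oral: Tween 80 2.5 μL/mL + 0.5% MC suspension. Monkey oral: same Tween/MC suspension; i.v. 10% NMP/10% ethanol/10% PEG/70% PEG200-water premix.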

[2] = Tmax in Beagle dog at 10 mg/kg, po; type: ADME, organism-based, Canis lupus familiaris; details: in vivo
Summary of the method: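 Tmax from oral 10 mg/kg dosing. Rat: male Sprague-Dawley, 0.5% MC suspension, n = 3. Guinea pig: 20% NMP + 0.5% MC suspension, n = 3. Dog and monkey: 2.5 μL/mL Tween 80 + 0.5% MC suspension.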

[3] = AUC (0 to 24 hrs) in cynomolgus monkey at 10 mg/kg, po; type: ADME, organism-based, Macaca fascicularis; design: time < 24 hr, dose 10 mg/kg, route oral; details: in vivo
Summary of the method: (§3)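 Single oral dose of 10 mg/kg. Cmax and AUC0-24 taken from the oral arm. Rat: male Sprague-Dawley, dosed in 0.5% methylcellulose suspension, mean ± SD (n = 3). Guinea pig: 20% NMP + 0.5% MC suspension, mean ± SD (n = 3). Dog and cynomolgus monkey: 2.5 μL/mL Tween 80 + 0.5 (w/v) MC suspension.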

Canis familiaris [4] = assay: (§4) AUC (0 to 24 hrs) in Beagle dog at 10 mg/kg, po; type: ADME, organism-based, Canis lupus familiaris; design: dose 10 mg/kg, time < 24 hr, route oral; details: in vivo, 24 h; summary of the method: as §3
[5] = Clearance in cynomolgus monkey at 1 mg/kg, iv; type: ADME, organism-based, Macaca fascicularis; details: in vivo
Summary of the method: (§5)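 Intravenous dose of 1 mg/kg; clearance and Vz derived from the i.v. arm. Rat (male Sprague-Dawley) vehicle 20% NMP + 20% ethanol + 60% PEG 200, mean ± SD (n = 3). Dog vehicle 20% NMP + 20% EtOH + 10% PG + 50% PEG 200:water (3:2). Monkey vehicle 10% NMP + 10% ethanol + 10% PEG + 70% PEG200:water (3:2).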

[6] = Protein binding in cynomolgus monkey plasma at 10 uM after 5 hrs by equilibrium dialysis based LC-MS/MS analysis; type: ADME, cell-free, Macaca fascicularis; details: read-out: PPB (converted)
Summary of the method: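 Equilibrium dialysis at 10 μM compound; result expressed as percent bound.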

[7] = Cmax in Sprague-Dawley rat at 10 mg/kg, po; type: ADME, organism-based; design: dose 10 mg/kg, route oral; details: in vivo; summary of the method: as §3
[8] = Ratio of drug uptake in brain to plasma of Beagle dog at 10 mg/kg, po; type: ADME, organism-based, Canis lupus familiaris; details: read-out: BPR
Cynomolgus monkey = assay: as §1; type: ADME, organism-based, Macaca fascicularis; details: in vivo; summary of the method: as §2
[9] = Oral bioavailability in Beagle dog at 10 mg/kg; type: ADME, organism-based, Canis lupus familiaris; details: Beagle, in vivo; summary of the method: as §2
[10] = Ratio of drug uptake in brain to plasma of Dunkin-Hartley guinea pig LPS-induced hyperalgesia pain model at 10 mg/kg, po administered 2 hrs prior to LPS challenge measured 7 hrs post dose; type: ADME, organism-based, Cavia porcellus; details: brain and plasma, read-out: BPR
Summary of the method: (§6)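 Guinea pigs dosed orally at 10, 30 or 100 mg/kg 2 h before intraplantar LPS in the right hind paw; thermal hyperalgesia scored. Plasma (ng/mL) and brain (ng/g) levels taken 7 h post dose; brain/plasma ratio computed. Means of 6–9 animals per group, single experiment.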

[11] = as §4; type: ADME, organism-based, Canis lupus familiaris; design: dose 10 mg/kg, time < 24 hr, route oral; details: Beagle, in vivo; summary of the method: as §3
[12] = Clearance in Beagle dog at 1 mg/kg, iv; type: ADME, organism-based, Canis lupus familiaris; details: in vivo; summary of the method: as §5
Canis familiaris [13] = assay: Toxicity in Beagle dog assessed as emesis at 10 mg/kg, po; type: organism-based, Canis lupus familiaris; details: in vivo
Cavia porcellus [14] = assay: Analgesic activity in Dunkin-Hartley guinea pig hyperalgesia pain model assessed as inhibition of LPS-induced hyperalgesia administered orally 2 hrs prior to LPS challenge measured after 4.5 hrs; type: functional; details: po
Summary of the method: (§7)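 Guinea pigs received compound orally, once daily, at 10, 30 or 100 mg/kg, 2 h before LPS was injected into the plantar surface of the right paw. Saline-injected animals served as the comparison for thermal hyperalgesia. Plasma and brain drug levels taken 7 h after dosing, mean of n = 6–9 per group, from a single experiment.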

Cavia porcellus [15] = assay: Analgesic activity in Dunkin-Hartley guinea pig hyperalgesia pain model assessed as inhibition of LPS-induced hyperalgesia at 10 mg/kg, po administered 2 hrs prior to LPS challenge measured after 4.5 hrs relative to control; type: functional; summary of the method: as §7
Cavia porcellus [16] = assay: Analgesic activity in Dunkin-Hartley guinea pig hyperalgesia pain model assessed as inhibition of LPS-induced hyperalgesia at 30 mg/kg, po administered 2 hrs prior to LPS challenge measured after 4.5 hrs relative to control; type: functional; summary of the method: as §7
[17] = Plasma concentration in Dunkin-Hartley guinea pig LPS-induced hyperalgesia pain model at 100 mg/kg, po administered 2 hrs prior to LPS challenge measured 7 hrs post dose; type: ADME, organism-based, Cavia porcellus; summary of the method: as §6
[18] = Drug uptake in brain of Dunkin-Hartley guinea pig LPS-induced hyperalgesia pain model at 30 mg/kg, po administered 2 hrs prior to LPS challenge measured 7 hrs post dose; type: ADME, organism-based, Cavia porcellus; details: read-out: Drug uptake; summary of the method: as §7
[19] = Drug uptake in brain of Dunkin-Hartley guinea pig LPS-induced hyperalgesia pain model at 10 mg/kg, po administered 2 hrs prior to LPS challenge measured 7 hrs post dose; type: ADME, organism-based, Cavia porcellus; details: read-out: Drug uptake; summary of the method: as §7
[20] = Drug uptake in brain of Dunkin-Hartley guinea pig LPS-induced hyperalgesia pain model at 100 mg/kg, po administered 2 hrs prior to LPS challenge measured 7 hrs post dose; type: ADME, organism-based, Cavia porcellus; details: read-out: Drug uptake; summary of the method: as §7
[21] = Ratio of drug uptake in brain to plasma of Dunkin-Hartley guinea pig LPS-induced hyperalgesia pain model at 30 mg/kg, po administered 2 hrs prior to LPS challenge measured 7 hrs post dose; type: ADME, organism-based, Cavia porcellus; details: read-out: BPR; summary of the method: as §6
[22] = Ratio of drug uptake in brain to plasma of Dunkin-Hartley guinea pig LPS-induced hyperalgesia pain model at 100 mg/kg, po administered 2 hrs prior to LPS challenge measured 7 hrs post dose; type: ADME, organism-based, Cavia porcellus; details: read-out: BPR; summary of the method: as §6
Cavia porcellus [23] = assay: Analgesic activity in Dunkin-Hartley guinea pig MIA-induced osteoarthritic pain model assessed as reversal of incapacitance at 100 mg/kg, po administered on day 3 measured 6 to 7 hrs post dose relative to control; type: functional
Summary of the method: (§8)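 Day 0: monoiodoacetate injected into the right shoulder joint of guinea pigs; saline-injected animals as comparison. Day 3: compound given orally at 100, 250 or 500 mg/kg, and weight-bearing incapacitance on the injected forelimb measured. Plasma sampled at the PD time point, n = 6–8 per group, single experiment.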

Cavia porcellus [24] = assay: Analgesic activity in Dunkin-Hartley guinea pig MIA-induced osteoarthritic pain model assessed as reversal of incapacitance at 250 mg/kg, po administered on day 3 measured 6 to 7 hrs post dose relative to control; type: functional; summary of the method: as §8
Cavia porcellus [25] = assay: Analgesic activity in Dunkin-Hartley guinea pig MIA-induced osteoarthritic pain model assessed as reversal of incapacitance at 500 mg/kg, po administered on day 3 measured at 6 to 7 hrs relative to control; type: functional; summary of the method: as §8
[26] = Plasma concentration in Dunkin-Hartley guinea pig MIA-induced osteoarthritic pain model at 250 mg/kg, po measured 2 hrs post dose; type: ADME, organism-based, Cavia porcellus
Summary of the method: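 Intra-articular MIA into the right shoulder joint on day 0; oral dosing at 100, 250 or 500 mg/kg on day 3, incapacitance (forelimb weight bearing) measured. Plasma concentration sampled 2 h post dose. Means of 6–8 animals per group, single experiment.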

[27] = Ratio of plasma concentration in Dunkin-Hartley guinea pig MIA-induced osteoarthritic pain model to IC50 for mPGES1 in human whole blood; type: ADME; details: in vivo

| bioavailability [1] [%] | Tmax [2] [h] | AUC(0-t) at 24 h [3] [ng·h/mL] | clearance [5] [mL/min/kg] | fraction unbound at 5 h, 10 µM [6] | Cmax [7] [ng/mL] | Kp [8] | bioavailability [9] [%] | AUC(0-t) at 24 h [11] [ng·h/mL] | clearance [12] [mL/min/kg] | Structure (SMILES) | other results |
| --- | --- | --- | --- | --- | --- | --- | --- | --- | --- | --- | --- |
| 21 | 12 | 3670 | 8.5 | 0.005 | 344 | 0.32 | – | – | – | CC1(C)Cc2c(c(C(=O)Nc3ccc(C(F)(F)F)cn3)cc3nc(Nc4c(Cl)cccc4Cl)[nH]c23)O1 | AUC (Canis familiaris [4]): 4432 ng·h/mL |
| – | 12 | – | – | 0.0052 | 995 | 0.72 | 15 | 8240 | 1.61 | CC1(C)Cc2c(c(C(=O)Nc3ccc(F)c(C(F)(F)F)c3)cc3nc(Nc4c(F)cccc4Cl)[nH]c23)O1 | F (Cynomolgus monkey): 44%; Kp at 7 h [10]: 1.02; Activity (Canis familiaris [13]): Non-Toxic; ED50 (Cavia porcellus [14]): 39.6 mg/kg; inhibition in vivo at 10 mg/kg (Cavia porcellus [15]): 20%; inhibition in vivo at 30 mg/kg (Cavia porcellus [16]): 44%; concentration at 7 h [17]: 1080 nM; concentration at 7 h [18]: 87 ng/g; concentration at 7 h [19]: 96 ng/g; concentration at 7 h [20]: 1150 nM; Kp at 7 h [21]: 0.6; Kp at 7 h [22]: 1.06; Activity (Cavia porcellus [23]): 48%; Activity (Cavia porcellus [24]): 73%; Activity (Cavia porcellus [25]): 83%; concentration at 2 h [26]: 1510 ng/mL; Ratio [27]: 17 |
| 11 | 8 | 7510 | 1.6 | – | 210 | – | 40 | 12900 | 3.5 | Cc1cccc(Cl)c1Nc1nc2cc(C(=O)Nc3cc(C(F)(F)F)ccc3F)c3c(c2[nH]1)CC(C)(C)O3 | – |
